Rin1 Abl inh – inhibitors of Rin1-Abl protein binding, primary screen, biochemical, TR-FRET; 360,000 tested, 0.4% active; inhibition, % at 7.35 µM; Tyrosine-protein kinase ABL1 (Homo sapiens) + Ras and Rab interactor 1 (Homo sapiens), …; in the data active = inhibition above about 5%, passing the limit was not always enough
SR-BI DiI-HDL act – activators of SR-BI mediated DiI-HDL uptake, primary screen, ldlA[mSR-BI] CHO cells, DiI fluorescence; 3 h; 100 = double the neutral-control signal; activation, % at 12.5 µM; 320,000 tested, 0.096% active;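 active = mean replicate activation of at least 60% and every replicate at or above 60%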;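 note: 0% = median plate neutral-control signal and 100% = twice that signal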
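Test system: SR-BI-overexpressing, LDLR-lacking CHO cells; Medium: Ham's F12 with 0.5% BSA, HEPES 25 mM, pH 7.4; Schedule: 3 h, 37 °C; Technique: bottom-read fluorescence, 550/595 nm.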
SR-BI HDL uptake – inhibitors of SR-BI mediated HDL lipid uptake, primary screen, ldlA[mSR-BI] cells, fluorescence, single point | Scavenger receptor class B member 1 (Mus musculus), Q61009 | ldlA[mSR-BI] CHO cells, DiI-HDL uptake fluorescence, 3 h | inhibition, % at 12.5 µM | 320,000 tested, 0.96% active | AID 488896, 2010;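 active = mean replicate inhibition of at least 70% and a set share of replicates each scoring 70 or more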;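 note: 0% = median of neutral control wells and 100% = median of positive control wells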
GRK2 aptamer HTS – compounds blocking aptamer binding on GRK2 – biochemical, human GRK2, bead flow cytometry, HTS, primary screen | FAM-aptamer displacement from GRK2 | AID 488847, 2010 | 330,000 tested, 0.59% active | inhibition of aptamer binding, % at 10 µM;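 active = inhibition of aptamer binding above 40%, roughly 3 SD of noise, on plates passing a quality check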;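 note: median bead fluorescence of bound FAM aptamer so fluorescent compounds give negative values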
Target sequence (P25098 whole entry, looked up): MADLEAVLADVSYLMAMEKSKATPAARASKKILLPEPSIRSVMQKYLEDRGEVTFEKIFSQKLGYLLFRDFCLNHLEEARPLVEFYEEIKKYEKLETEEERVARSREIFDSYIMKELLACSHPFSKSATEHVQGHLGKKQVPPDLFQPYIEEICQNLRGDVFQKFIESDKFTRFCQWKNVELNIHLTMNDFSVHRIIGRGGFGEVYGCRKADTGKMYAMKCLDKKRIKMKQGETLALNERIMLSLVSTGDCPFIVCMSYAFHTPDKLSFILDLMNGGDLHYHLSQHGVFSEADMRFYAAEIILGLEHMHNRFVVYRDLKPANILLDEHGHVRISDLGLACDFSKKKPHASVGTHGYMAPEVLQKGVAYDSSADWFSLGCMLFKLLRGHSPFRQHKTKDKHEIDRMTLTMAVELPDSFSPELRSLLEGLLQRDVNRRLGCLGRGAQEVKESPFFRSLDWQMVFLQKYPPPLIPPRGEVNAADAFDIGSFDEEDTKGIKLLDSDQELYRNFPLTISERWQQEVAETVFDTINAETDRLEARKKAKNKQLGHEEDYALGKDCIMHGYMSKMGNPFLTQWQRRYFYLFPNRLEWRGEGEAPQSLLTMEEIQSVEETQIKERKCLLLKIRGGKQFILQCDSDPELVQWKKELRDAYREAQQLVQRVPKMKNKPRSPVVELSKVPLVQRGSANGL
Rin1-Abl confirm – Rin1-Abl binding inhibitor retest, confirmation, biochemical, TR-FRET; shares compounds with Rin1 Abl inh; purified proteins; inhibition, % at 7.35 µM; 1,300 tested, 49% active; AID 602124, 2011
GFP quencher – GFP fluorescence inhibitors and quenchers, artefact control for Rin1-Abl interaction inhibitor project, biochemical | shares compounds with Rin1 Abl inh | inhibitors/quenchers counterscreen | inhibition, % at 6.75 µM | 1,300 tested, 8.5% active | AID 602125, 2011;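 note: ABL1-eGFP fusion protein alone without its partner RIN1-SBP; 0% = protein with vehicle and 100% = wells lacking protein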
GFP quench DR – GFP fluorescence inhibitors and quenchers, dose response, artefact control for Rin1-Abl interaction inhibitor project, biochemical. IC50, µM. shares compounds with Rin1 Abl inh. 230 tested, under 10 active. GFP fluorescence interference/quenching counterscreen. AID 602182, 2012; call rule not given here;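 note: ABL1-eGFP fusion protein alone without its RIN1 binding partner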
* = called active by the depositor; / = not tested or not shown. Hits are enriched below; roughly 1.9% of the tested compounds scored in any of these assays. Cut-off read from the data, not from the text of the source, unless noted: active = inhibition above about 6.5%; inactive = the rest.

SMILES	Rin1 Abl inh	SR-BI DiI-HDL act	SR-BI HDL uptake	GRK2 aptamer HTS	Rin1-Abl confirm	GFP quencher	others
COC(=O)c1cc(OC)c(OC)cc1NC(=O)c1ccccc1	1	-59	59	0	/	/
COC(=O)c1cc(NC(C)=O)ccc1N1CCOCC1	3	-10	10	0	/	/
CCCCN(C)C(=O)c1ccc2c(c1)S(=O)(=O)c1ccccc1C2=O	10*	5	-5	0	-3	2
CC1CN(C(=O)c2cccc(C(=O)N3CC(C)OC(C)C3)c2)CC(C)O1 (stereo not drawn)	4	21	-21	0	/	/
COc1ccccc1/C=[N+](\[O-])C1SC(=S)N(C)C1(C)C (stereo not drawn)	6.8*	-17	17	0	-3	0
CCN(C(=O)CN1C(=O)COc2ccc(S(=O)(=O)N3CCOCC3)cc21)c1ccc(OC)cc1	8.2*	7	-7	2	11*	0
O=C(CC1SCCNC1=O)Nc1cccc(C(F)(F)F)c1 (stereo not drawn)	7.8*	3	-3	0	4	0
CC(C)CNC(=O)c1ccc(-c2ccc(F)c(F)c2)c2ccoc12	0	/	/	/	/	/
C=CCn1c(SCC(=O)N2CCOCC2)nnc1C(C)NC(=O)c1ccccc1 (stereo not drawn)	7.2*	11	-11	3	-1	0
CCOC(=O)N1CCN(CCC(=O)Nc2ccc(C)c(Br)c2)CC1	5.6*	-7	7	3	6	-1
Cc1ccc2[nH]c(=O)c(C3C(C#N)=C(N)Oc4c3ccc3cccnc43)cc2c1 (stereo not drawn)	9.8*	23	-23	5	2	6
CC(C)(C)c1ccc(-c2n[nH]c(=S)n2CCCN2CCOCC2)cc1	8.7*	5	-5	0	7.6*	0
COc1cc(NC(=O)c2cc(-c3ccc4c(c3)OCO4)on2)cc(OC)c1OC	12*	/	/	0	-2	-1
Cc1nc(NC(=O)c2ccccc2)sc1-c1cc(C(=O)O)nn1Cc1ccccc1	0	/	/	/	/	/
N#Cc1c(NC(=O)Cn2c(=O)oc3ccccc32)oc(-c2ccccc2)c1-c1ccccc1	3	-10	10	1	/	/
Cc1[nH]n(-c2ccccc2)c(=O)c1C(C[N+](=O)[O-])c1ccc(Br)cc1 (stereo not drawn)	34*	-1	1	12	0	0
Cn1c(=O)[nH]c(=O)c2c1nc(NCc1ccco1)n2Cc1ccccc1Cl	13*	/	/	0	18*	-1	GFP quench DR=>68
CCCNC(=O)c1cc(C2CCCCN2C(=O)c2ccc3c(c2)CCO3)on1 (stereo not drawn)	15*	/	/	/	-3	1
CCOC(=O)c1[nH]c(=O)[nH]c1CSCCO	8.1*	13	-13	0	12*	0
COC(=O)[C@H](Cc1ccccc1)NC(=O)N1CCCCC1	2	10	-10	0	/	/
COc1ccc(C(=O)Nc2c(O)ccc3ccccc23)cc1OC	-2	-47	47	1	/	/
Cc1cccc(C(=O)O[C@@H]2[C@H](Cc3ccccc3)NS(=O)(=O)[C@H]3C[C@@H]4C=C[C@]23O4)c1	1	23	-23	19	/	/
CC1(c2nnc(-c3ccncc3)o2)CC(c2ccccc2)=NO1 (stereo not drawn)	19*	22	-22	3	24*	1
CN1CCN(Cc2oc(CO)cc(=O)c2O)CC1	12*	-17	17	1	-1	-1
C[C@@H]1CN([C@@H](C)CO)C(=O)CCCn2nncc2CO[C@H]1CN(C)C(=O)NC1CCCCC1	-1	/	/	/	/	/
SMILES	Rin1 Abl inh	SR-BI DiI-HDL act	SR-BI HDL uptake	GRK2 aptamer HTS	Rin1-Abl confirm	GFP quencher	others
O=C(Cc1ccc(NC(=O)C2CCCN(C(=O)C3CCCCC3)C2)cc1)Nc1ccc(C(=O)N2CCOCC2)cc1 (stereo not drawn)	1	5	-5	/	/	/
NC(=O)c1cccc(-c2ccnc3c2CC(C(=O)Nc2ccc(Cl)cc2)O3)c1 (stereo not drawn)	-3	/	/	/	/	/
CN(C(=O)c1ccc(NC(=O)Cc2ccc(NC(=O)C3CCN(C(=O)CCc4ccccc4)CC3)cc2)cc1)C1CC1	12*	-63	63	0	17*	0
N#Cc1ccc(Oc2ccc(-c3nc4ccccc4nc3-c3ccccc3)cc2)cc1C#N	1	10	-10	1	/	/
COc1cc(Cl)c(C)cc1NCC(=O)Nc1cccc(S(=O)(=O)N2CCCC2)c1	-1	-17	17	2	/	/
O=C(Cn1ccc(NC(=O)OCc2ccccc2)nc1=O)NCCCN1CCCC1=O	12*	20	-20	0	6.6*	0
CCOC(=O)C1=C(C)OC2(O)c3ccccc3C(=O)C12O (stereo not drawn)	22*	/	/	2	36*	0	GFP quench DR=>68
COc1ccc2[nH]c(C(=O)Nc3ccc4c(c3)OCO4)cc2c1	3	/	/	2	/	/
COc1ccc(CC(=O)Nc2cccc(C(=O)Nc3cccc(C)c3)c2)cc1	/	/	/	2	/	/
CCN(CC)CCNc1ncnc2c1sc1nc(N3CCCC3)c3c(c12)CC(C)(C)OC3	10*	5	-5	0	13*	-1
C[C@H](CO)N1C[C@H](C)[C@@H](CN(C)S(=O)(=O)c2ccccc2)Oc2ccc(NC(=O)NC3CCCCC3)cc2C1=O	-4	-12	12	34	/	/
OCC1(CCOc2ccccc2)CCN(Cc2ccncc2)CC1	12*	3	-3	0	12*	-2
CC1(C)CC(=O)C=C(c2ccc(-c3cnc4ccccc4c3)cc2)C1=O	-5	/	/	/	/	/
COc1ccc(Cn2c(=O)[nH]c3cc(C(=O)NC4CCN(Cc5ccccc5)CC4)ccc32)cc1	12*	1	-1	0	16*	-1
COc1ccc(CC(N)c2csc(NC(=O)NCCc3ccccc3)n2)cc1 (stereo not drawn)	10*	/	/	/	6.8*	1
COc1ccc(C)cc1Nc1n[n+](-c2ccccc2)c(-c2ccc(SC)cc2)s1	3	-5	5	0	/	/
Cc1ccc(-c2nnc(N3CCCCCC3)c3ccccc23)cc1	1	/	/	0	/	/
OC(Cc1ccccc1)c1ncc(-c2ccc3ccccc3c2)[nH]1 (stereo not drawn)	-3	/	/	/	/	/
CCNc1cc2c(cc1O)CCC1C2CCC2(C)C(O)CCC12 (stereo not drawn)	13*	-13	13	/	-3	1
